Laboratory results from ChEMBL document CHEMBL1140235, “Novel 4-(4-aryl)cyclohexyl-1-(2-pyridyl)piperazines as Delta(8)-Delta(7) sterol isomerase (emopamil binding protein) selective ligands with antiproliferative activity” (J Med Chem, 2008).

How the values were obtained:
[1] = Selectivity ratio of Ki for sigma 2 receptor in rat liver membrane to Ki for EBP in guinea pig liver membrane; format: cell membranes
[2] = target: Sigma non-opioid intracellular receptor 1 (Cavia porcellus, UniProt Q60492); test: Displacement of [3H](+)-pentazocine from sigma 1 receptor in guinea pig brain membrane without cerebellum; format: cell membranes
Sigma non-opioid intracellular receptor 1, sequence (Q60492 whole entry): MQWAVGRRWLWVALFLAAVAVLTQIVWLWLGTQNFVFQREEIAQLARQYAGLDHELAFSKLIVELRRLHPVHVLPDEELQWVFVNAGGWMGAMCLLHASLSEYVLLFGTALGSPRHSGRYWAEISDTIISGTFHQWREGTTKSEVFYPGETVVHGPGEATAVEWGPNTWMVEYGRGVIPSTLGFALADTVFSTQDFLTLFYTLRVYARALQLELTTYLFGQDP
How it was run: (§1)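 Radioligand displacement run by previously published methods, EBP per Moebius and σ1/σ2 per Matsumoto. Tissues from male Dunkin guinea pigs and Wistar Hannover rats (250–300 g). IC50 from six to nine drug concentrations in two or three experiments, samples in duplicate.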

Cavia porcellus = species: Cavia porcellus; test: Selectivity ratio of Ki for sigma 1 receptor in guinea pig brain membrane without cerebellum to Ki for EBP in guinea pig liver membrane; format: cell membranes
PC-3 [3] = test: Cytotoxicity against human PC3 cells assessed as LDH release at 100 uM after 24 hrs relative to untreated control; format: functional
How it was run: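 PC-3 cells exposed to test compound for 24 h at 37 °C, 5% CO2. LDH release into the medium was measured fluorimetrically (ex 560/em 590 nm) after 10 min with substrate mix at room temperature, then stop solution. Total LDH taken from lysed untreated wells. % cytotoxicity = 100 × (treated medium LDH − background)/(total LDH − background).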

[4] = Displacement of [3H]-DTG from sigma 2-type opioid receptor in rat liver membrane in presence of (+)-pentazocine; format: cell membranes; how it was run: as §1
PC-3 [5] = test: Antiproliferative activity against human PC3 cells expressing EBP after 48 hrs by MTT assay; format: functional, cell-based
How it was run: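 MTT read-out at 48 h in PC-3 cells grown in RPMI 1640 with 10% FBS, 2 mM glutamine, penicillin/streptomycin, 37 °C, 5% CO2. 10 000 cells/well seeded day 1, drugs added day 2 over 1–100 µM (150 or 300 µM for some references). Solvent controls included. MTT 0.5 mg/mL for 3 h, formazan dissolved in DMSO, absorbance at 570 and 630 nm.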

[6] = target: T1, 3-beta-hydroxysteroid-Delta(8),Delta(7)-isomerase (Cavia porcellus, UniProt Q60490); test: Displacement of [3H](-)-(S)-emopamil from EBP in guinea pig liver membrane; format: cell membranes; how it was run: as §1
T1 sequence (Q60490 whole entry): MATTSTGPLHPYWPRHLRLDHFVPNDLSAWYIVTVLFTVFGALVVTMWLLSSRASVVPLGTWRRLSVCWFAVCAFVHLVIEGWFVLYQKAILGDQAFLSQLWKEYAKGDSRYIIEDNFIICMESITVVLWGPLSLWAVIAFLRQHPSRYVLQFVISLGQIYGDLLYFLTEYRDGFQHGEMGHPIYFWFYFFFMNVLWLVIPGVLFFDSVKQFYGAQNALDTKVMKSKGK

SMILES	Ratio Ki [1]	Ki [2]	Ratio Ki (Cavia porcellus)	Activity (PC-3 [3])	Ki [4]	EC50 (PC-3 [5])	Ki [6]
COc1cccc(OC)c1[C@H]1CC[C@@H](N2CCN(c3ccccn3)CC2)CC1	138	> 6000 nM	> 1210	<10%	687 nM	12900 nM	4.95 nM
COc1ccc([C@H]2CC[C@H](N3CCN(c4ccccn4)CC3)CC2)cc1	3	291 nM	4	<10%	222 nM	–	71.6 nM
CC(C(O)c1ccc(O)cc1)N1CCC(Cc2ccccc2)CC1 (racemic) [IFENPRODIL]	–	–	–	<10%	2.3 nM	25800 nM	16.4 nM
COc1cccc(C2=CCC(N3CCN(c4ccccn4)CC3)CC2)c1 (configuration not stated)	–	220 nM	–	<10%	–	–	2640 nM
Cc1ccccc1[C@H]1CC[C@H](N2CCN(c3ccccn3)CC2)CC1	3.3	30.7 nM	3.4	<10%	29.6 nM	–	9.04 nM
c1ccc([C@H]2CC[C@H](N3CCN(c4ccccn4)CC3)CC2)cc1	1.6	104 nM	6	<10%	26.9 nM	–	16.8 nM
CC(C)=CCN1CC[C@]2(C)c3cc(O)ccc3C[C@H]1[C@H]2C [(+)-PENTAZOCINE]	–	–	–	<10%	1860 nM	86900 nM	> 10 nM
Cc1ccccc1[C@H]1CC[C@@H](N2CCN(c3ccccn3)CC2)CC1	14	1000 nM	200	<10%	71 nM	38000 nM	5 nM
Fc1cccc(F)c1[C@H]1CC[C@H](N2CCN(c3ccccn3)CC2)CC1	1.2	190 nM	1.8	<10%	138 nM	–	106 nM
COc1ccc2c(c1)CCC(CN1CCN(c3ccccn3)CC1)C2 (configuration not stated)	–	358 nM	–	<10%	1250 nM	–	32.1 nM
Clc1ccccc1[C@H]1CC[C@@H](N2CCN(c3ccccn3)CC2)CC1	1.8	1090 nM	13	<10%	150 nM	–	85.1 nM
c1ccc([C@H]2CC[C@@H](N3CCN(c4ccccn4)CC3)CC2)cc1	1.3	802 nM	16	<10%	62 nM	–	49.2 nM
COc1cccc(C2=CCC(N3CCN(c4ccccc4)CC3)CC2)c1 (configuration not stated)	–	–	–	<10%	–	–	460 nM
Cc1cccc(C)c1[C@H]1CC[C@@H](N2CCN(c3ccccn3)CC2)CC1	1.8	6.32 nM	0.2	<10%	60.2 nM	–	33.1 nM
COc1cccc([C@H]2CC[C@H](N3CCN(c4ccccn4)CC3)CC2)c1	2	24.8 nM	–	<10%	21.9 nM	23000 nM	16.2 nM
COc1ccccc1[C@H]1CC[C@H](N2CCN(c3ccccn3)CC2)CC1	1.3	2.86 nM	–	<10%	30 nM	–	13.5 nM
CCCN(CCC)CCc1ccc(OC)c(OCCc2ccccc2)c1	–	–	–	<10%	212 nM	47000 nM	–
Clc1ccccc1[C@H]1CC[C@H](N2CCN(c3ccccn3)CC2)CC1	4	190 nM	26	<10%	29.1 nM	–	7.21 nM
Fc1cccc(F)c1[C@H]1CC[C@@H](N2CCN(c3ccccn3)CC2)CC1	3	5170 nM	37	<10%	440 nM	37300 nM	140 nM
COc1cccc(OC)c1[C@H]1CC[C@H](N2CCN(c3ccccn3)CC2)CC1	3.6	215 nM	31	<10%	25 nM	–	7 nM
Cc1cccc(C)c1C1=CCC(N2CCN(c3ccccn3)CC2)CC1 (racemic)	2.4	177 nM	3.8	<10%	113 nM	–	46.7 nM
